Measurements published in ChEMBL document CHEMBL4390651, “Indole based antimalarial compounds targeting the melatonin pathway: Their design, synthesis and biological evaluation” (Eur J Med Chem, 2019).
pIC50: −log10 of the molar value. The source made the active and inactive calls. The calls are words filed in the database; no cut-off is given here.

How the values were obtained:
Plasmodium falciparum [1] = assay: (§1) Antimalarial activity against mixed stage of Plasmodium falciparum infected in human erythrocytes assessed as protection against melatonin-induced parasite synchronization by measuring parasitemia at 1 uM incubated for 48 hrs by Giemsa staining-based microscopic analysis (reference value: 4.76 +/- 0.61%); format: functional
Plasmodium falciparum [2] = assay: as §1, with “ring” for “mixed”, “parasitemia” for “parasitemia at”, “measured immediately” for “incubated for 48 hrs”, “23.90” for “4.76”, “0.84%)” for “0.61%)”; format: functional
Plasmodium falciparum [3] = assay: as §1, with “ring” for “mixed”, “5” for “at 1”, “11.80” for “4.76”, “9.19%)” for “0.61%)”; format: functional
Plasmodium falciparum [4] = assay: as §1, with “schizont” for “mixed”, “parasitemia” for “parasitemia at”, “measured immediately” for “incubated for 48 hrs”, “23.25” for “4.76”, “0.35%)” for “0.61%)”; format: functional
Plasmodium falciparum [5] = assay: as §1, with “troph” for “mixed”, “parasitemia” for “parasitemia at”, “measured immediately” for “incubated for 48 hrs”, “52.50” for “4.76”, “0.70%)” for “0.61%)”; format: functional
Plasmodium falciparum [6] = assay: as §1, with “troph” for “mixed”, “parasitemia” for “parasitemia at”, “88.20” for “4.76”, “9.19%)” for “0.61%)”; format: functional
Plasmodium falciparum [7] = assay: Antimalarial activity against schizont stage of Plasmodium falciparum 3D7 infected in human erythrocytes assessed as parasite survival level at 10 uM measured immediately at 0 hrs by Giemsa staining-based microscopic analysis (reference value: 0%); format: functional; conditions: 3D7, 0 h
Plasmodium falciparum [8] = assay: (§2) Antimalarial activity against schizont stage of Plasmodium falciparum infected in human erythrocytes assessed as protection against melatonin-induced parasite synchronization by measuring parasitemia 5 uM incubated for 48 hrs by Giemsa staining-based microscopic analysis (reference value: 0%); format: functional
Plasmodium falciparum [9] = assay: Antimalarial activity against trophozoite stage of Plasmodium falciparum 3D7 infected in human erythrocytes assessed as parasite survival level at 10 uM incubated for 48 hrs by Giemsa staining-based microscopic analysis (reference value: 43.65 +/- 5.16%); format: functional; conditions: 3D7, 48 h
Plasmodium falciparum [10] = assay: as §2, with “measured immediately” for “incubated for 48 hrs”, “23.25 +/- 0.35%)” for “0%)”; format: functional
Plasmodium falciparum [11] = assay: Antimalarial activity against schizont stage of Plasmodium falciparum 3D7 infected in human erythrocytes assessed as parasite survival level at 10 uM incubated for 48 hrs by Giemsa staining-based microscopic analysis (reference value: 5 +/- 7.07%); format: functional; conditions: 3D7, 48 h
Plasmodium falciparum [12] = assay: Antimalarial activity against ring stage of Plasmodium falciparum 3D7 infected in human erythrocytes assessed as parasite survival level at 10 uM incubated for 48 hrs by Giemsa staining-based microscopic analysis (reference value: 51.3 +/- 1.83%); format: functional; conditions: 3D7, 48 h
Plasmodium falciparum [13] = assay: as §2, with “troph” for “schizont”, “88.20 +/- 9.19%)” for “0%)”; format: functional
Plasmodium falciparum [14] = assay: as §1, with “measured immediately at 0” for “incubated for 48”, “1.05” for “4.76”, “0.07%)” for “0.61%)”; format: functional
Plasmodium falciparum [15] = assay: as §1, with “5” for “1”, “measured immediately at 0” for “incubated for 48”, “1.05” for “4.76”, “0.07%)” for “0.61%)”; format: functional
Plasmodium falciparum [16] = assay: as §1, with “at 5” for “at 1”; format: functional
Plasmodium falciparum [17] = assay: Antimalarial activity against ring stage of Plasmodium falciparum 3D7 infected in human erythrocytes assessed as parasite survival level at 10 uM measured immediately at 0 hrs by Giemsa staining-based microscopic analysis (reference value: 96.4 +/- 5.09%); format: functional; conditions: 3D7, 0 h
Plasmodium falciparum [18] = assay: Antimalarial activity against Plasmodium falciparum 3D7 ring stage synchronized forms infected in human erythrocytes assessed as inhibition of parasite proliferation at 5 uM incubated for 48 hrs by Giemsa-staining method; format: functional; conditions: 3D7, 48 h
Outline: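 P. falciparum 3D7 grown in human O+ erythrocytes at 5% hematocrit in RPMI 1640 with NaHCO3, albumax, gentamicin and hypoxanthine, at 37 °C under 90% N2/5% CO2/5% O2. Single-concentration screen read as % inhibition of parasite proliferation. Mean of three experiments, each in triplicate.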

Plasmodium falciparum [19] = assay: as §2, with “troph” for “schizont”, “measured immediately” for “incubated for 48 hrs”, “52.50 +/- 0.70%)” for “0%)”; format: functional
Plasmodium falciparum [20] = assay: as §2, with “ring” for “schizont”, “measured immediately” for “incubated for 48 hrs”, “23.90 +/- 0.84%)” for “0%)”; format: functional
Plasmodium falciparum [21] = assay: as §1, with “ring” for “mixed”, “parasitemia” for “parasitemia at”, “11.80” for “4.76”, “9.19%)” for “0.61%)”; format: functional
Plasmodium falciparum [22] = assay: Antimalarial activity against synchronized ring stage of Plasmodium falciparum 3D7 infected in human erythrocytes assessed as inhibition of parasite growth at 10 uM incubated for 0 to 48 hrs by Giemsa staining-based microscopic analysis; format: functional
Outline: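 3D7 was sorbitol-synchronized to ring stage at 1% parasitemia, cultured in human O+ erythrocytes (5% hematocrit, RPMI 1640/albumax, 37 °C, low-O2 gas), and exposed for 48 h, with DMSO as control. Giemsa smears at 0, 12, 24, 36 and 48 h gave parasitemia and stage morphology. Mean ± SD of three independent experiments.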

Plasmodium falciparum [23] = assay: Antimalarial activity against trophozoite stage of Plasmodium falciparum 3D7 infected in human erythrocytes assessed as parasite survival level at 10 uM measured immediately at 0 hrs by Giemsa staining-based microscopic analysis (reference value: 3.55 +/- 5.02%); format: functional; conditions: 3D7, 0 h
Plasmodium falciparum [24] = assay: Antimalarial activity against schizont stage of Plasmodium falciparum infected in human erythrocytes assessed as protection against melatonin-induced parasite synchronization by measuring parasitemia 1 uM incubated for 48 hrs by Giemsa staining-based microscopic analysis (reference value: 0%); format: functional
Plasmodium falciparum [25] = assay: Antimalarial activity against Plasmodium falciparum 3D7 infected in human erythrocytes assessed as reduction in [3H]hypoxanthine incorporation pretreated for 24 hrs followed by [3H]hypoxanthine addition and measured after 48 hrs by scintillation counting method
[26] = target: Melatonin receptor type 1A (Homo sapiens) (UniProt P48039); assay: Inhibition of human MTNR1 receptor at 500 nM using TMB as substrate preincubated for 1 hr followed by substrate addition by ELISA relative to control
Outline: (§3)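 ELISA kit format: compounds incubated 1 h with MTNR1 receptor (5 ng/mL), melatonin as control. TMB substrate, stop solution, OD read at 450 nm; expressed as % inhibition.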

[27] = target: Melatonin receptor type 1A (Homo sapiens) (UniProt P48039); assay: Inhibition of human MTNR1 receptor at 5 uM using TMB as substrate preincubated for 1 hr followed by substrate addition by ELISA relative to control; outline: as §3
Plasmodium falciparum [28] = assay: Antimalarial activity against chloroquine resistant Plasmodium falciparum RKL9 infected in human erythrocytes assessed as reduction in parasitemia incubated for 0 to 48 hrs by Giemsa staining-based microscopic analysis; format: functional, organism-based
Outline: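 Sorbitol-synchronized ring-stage culture at 1% parasitemia, 5% hematocrit in human O+ erythrocytes (RPMI 1640, 0.5% albumax, hypoxanthine, gentamicin; 37 °C, 5% CO2/5% O2/90% N2). Compounds at […] for 48 h. Parasitemia counted on Giemsa-stained smears at 0 and 48 h. DMSO control. Mean of three independent experiments ±SD.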

[29] = Stability of the compound in 0.01 N HCL at pH 2.0 assessed as compound remaining at 1 mg/ml incubated for 0 to 24 hrs by HPLC analysis relative to control; format: physicochemical; conditions: buffer
Outline: (§4)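 Compound stock in acetonitrile was added to 1.0 mL of fresh 0.01 N HCl (pH 2.0) or phosphate buffer (pH 7.4), held at 37 °C, and the amount remaining was measured by HPLC at intervals from 0 to 24 h.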

Plasmodium falciparum [30] = assay: Antimalarial activity against synchronized ring stage of Plasmodium falciparum 3D7 infected in human erythrocytes assessed as inhibition of parasite growth incubated for 48 hrs by Giemsa staining-based microscopic analysis; format: functional, organism-based; conditions: 3D7, 48 h
Outline: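 Sorbitol-synchronized ring-stage 3D7 in human O+ erythrocytes was exposed to four concentrations (1, 5, 10 and 20) for 48 h. Parasitemia was counted on Giemsa smears and IC50 taken from the dose-response curve. Mean ± SD of three independent experiments.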

[31] = target: Melatonin receptor type 1A (Homo sapiens) (UniProt P48039); assay: Inhibition of human MTNR1 receptor at 1 uM using TMB as substrate preincubated for 1 hr followed by substrate addition by ELISA relative to control; outline: as §3
[32] = Stability of the compound in phosphate buffer at pH 7.4 assessed as compound remaining at 1 mg/ml incubated for 0 to 24 hrs by HPLC analysis relative to control; format: physicochemical; conditions: phosphate buffer, read-out: Stability; outline: as §4

Melatonin receptor type 1A (Homo sapiens), sequence (P48039 whole entry): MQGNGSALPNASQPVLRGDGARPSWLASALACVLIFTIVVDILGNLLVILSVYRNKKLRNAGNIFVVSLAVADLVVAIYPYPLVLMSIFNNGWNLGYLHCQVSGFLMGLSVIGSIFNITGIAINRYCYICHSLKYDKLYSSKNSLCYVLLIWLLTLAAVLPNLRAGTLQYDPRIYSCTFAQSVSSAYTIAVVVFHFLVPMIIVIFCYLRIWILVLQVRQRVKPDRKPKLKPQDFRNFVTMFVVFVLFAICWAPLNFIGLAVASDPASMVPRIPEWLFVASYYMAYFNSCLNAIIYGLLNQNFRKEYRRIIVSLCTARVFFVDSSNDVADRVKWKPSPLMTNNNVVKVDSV

Molecule `CC(=O)NCCc1c(Cc2ccccc2)[nH]c2ccccc12` [LUZINDOLE] has an Activity (Plasmodium falciparum [1]) of 2.88%, an Activity (Plasmodium falciparum [2]) of 23% and an Activity (Plasmodium falciparum [3]) of 21.97%. The Activity (Plasmodium falciparum [4]) was 25.8%, the Activity (Plasmodium falciparum [5]) was 50.5% and the Activity (Plasmodium falciparum [6]) was 80.9%. For the same molecule, the survival at 10 µM (Plasmodium falciparum [7]) was 0.5%, the Activity (Plasmodium falciparum [8]) was 0.88% and the survival at 10 µM (Plasmodium falciparum [9]) was 38.4%. It also gave an Activity (Plasmodium falciparum [10]) of 24%, a survival at 10 µM (Plasmodium falciparum [11]) of 0% and a survival at 10 µM (Plasmodium falciparum [12]) of 61.6%. The Activity (Plasmodium falciparum [13]) was 77.15%, the Activity (Plasmodium falciparum [14]) was 1.1% and the Activity (Plasmodium falciparum [15]) was 1.03%. The Activity (Plasmodium falciparum [16]) was 2.56%, the survival at 10 µM (Plasmodium falciparum [17]) was 91.5% and the inhibition at 5 µM (Plasmodium falciparum [18]) was 48%. The Activity (Plasmodium falciparum [19]) was 51.9%, the Activity (Plasmodium falciparum [20]) was 23.75% and the Activity (Plasmodium falciparum [21]) was 19.1%. For the same molecule, the “growth inhibition (GI)” value (Plasmodium falciparum [22]) was “Active”, the survival at 10 µM (Plasmodium falciparum [23]) was 8% and the Activity (Plasmodium falciparum [24]) was 0%.
`C/N=C(/c1ccc(OC)cc1F)c1[nH]c2ccccc2c1CCNC(=O)OC` gave an inhibition at 5 µM (Plasmodium falciparum [18]) of 47%.
`CC(C)=C[C@H]1C[C@](C)(/C=C/c2[nH]c3ccccc3c2CCN(C)C)n2c1c(CCN(C)C)c1ccccc12` showed a pIC50 (Plasmodium falciparum [25]) of 5.85 to 6.82.
Molecule `CNCCc1c(/C=C/[C@@]2(C)C[C@H](C=C(C)C)c3c(CCNC)c4ccccc4n32)[nH]c2ccccc12` has a pIC50 (Plasmodium falciparum [25]) of 5.85 to 6.82.
For `CC/N=C(/c1cc(C(F)(F)F)cc(C(F)(F)F)c1)c1[nH]c2ccc(OC)cc2c1CCNC(=O)OC`, the inhibition [26] was 60%, the inhibition [27] was 70% and the inhibition (Plasmodium falciparum [28]) was “Dose dependent effect”. For the same molecule, the survival at 10 µM (Plasmodium falciparum [7]) was 0.5%, the survival at 10 µM (Plasmodium falciparum [9]) was 17.5% and the Stability [29] was “Unstable”. The survival at 10 µM (Plasmodium falciparum [11]) was 14%, the survival at 10 µM (Plasmodium falciparum [12]) was 68.5% and the pIC50 (Plasmodium falciparum [30]) was 5.56. The survival at 10 µM (Plasmodium falciparum [17]) was 92.5%, the inhibition [31] was 80% and the “growth inhibition (GI)” value (Plasmodium falciparum [22]) was “Active”. For the same molecule, the survival at 10 µM (Plasmodium falciparum [23]) was 7% and the remaining at 1 mg/ml [32] was 60%.
Work on `C/N=C(/c1ccc(Cl)cc1)c1[nH]c2ccccc2c1CCNC(=O)OC` yielded an inhibition at 5 µM (Plasmodium falciparum [18]) of 32%.
`COC(=O)NCCc1c(C(=O)c2ccc(Cl)cc2)[nH]c2ccccc12` showed an inhibition at 5 µM (Plasmodium falciparum [18]) of 9%.
